Test results from ChEMBL document CHEMBL1667806, “Synthesis and evaluation of anti-tubercular activity of new dithiocarbamate sugar derivatives” (2011).
≈ marks a conversion by molar mass, not a printed value.

How the values were obtained:
[1] = system: Mycobacterium tuberculosis; assay: Antimycobacterial activity against Mycobacterium tuberculosis H37Rv; format: functional
[2] = microbe, parasite or virus in culture; format: functional, Mycobacterium bovis BCG str. Tokyo 172; conditions: Mycobacterium tuberculosis variant bovis BCG
[3] = microbe, parasite or virus in culture; format: functional, Mycobacterium avium subsp. hominissuis; conditions: Mycobacterium avium, 104
[4] = system: Mycobacterium avium; assay: microbe, parasite or virus in culture; format: functional, Mycobacterium avium subsp. avium ATCC 25291; conditions: ATCC 2529
[5] = system: Staphylococcus aureus; assay: Antimicrobial activity against Staphylococcus aureus; format: functional
[6] = system: Staphylococcus aureus; assay: microbe, parasite or virus in culture; format: functional; conditions: 873
[7] = system: Escherichia coli; assay: Antimicrobial activity against Escherichia coli DH5alpha; format: functional; conditions: DH5[alpha]
[8] = system: Staphylococcus aureus; assay: Antimicrobial activity against drug-sensitive Staphylococcus aureus 209PJC-1; format: functional
[9] = system: Staphylococcus aureus; assay: Antimicrobial activity against drug-sensitive Staphylococcus aureus RN4220; format: functional
[10] = system: Staphylococcus aureus; assay: Antimicrobial activity against methicillin-resistant Staphylococcus aureus MF490; format: functional
[11] = system: Enterococcus faecalis; assay: Antimicrobial activity against AGs-resistant Enterococcus faecalis ATCC 19433; format: functional
[12] = system: Enterococcus faecalis; assay: Antimicrobial activity against AGs-resistant Enterococcus faecalis ATCC 19434; format: functional
[13] = system: Escherichia coli; assay: Antimicrobial activity against drug-sensitive Escherichia coli JM109; format: functional
[14] = system: Klebsiella pneumoniae; assay: Antibacterial activity against […] Klebsiella pneumoniae ATCC BAA-1705; format: functional
[15] = system: Pseudomonas aeruginosa; assay: Antibacterial activity against drug-sensitive Pseudomonas aeruginosa PAO1; format: functional
[16] = system: Mycolicibacterium smegmatis; assay: microbe, parasite or virus in culture; format: functional; conditions: JATA 64.01
[17] = system: Mycobacterium tuberculosis; assay: Antimycobacterial activity against drug-sensitive Mycobacterium tuberculosis isolate 1; format: functional
[18] = system: Mycobacterium tuberculosis; assay: Antimycobacterial activity against drug-sensitive Mycobacterium tuberculosis isolate 2; format: functional
Method in brief: (§1)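 MIC by broth dilution in Middlebrook 7H9 broth supplemented with albumin, dextrose and catalase.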

[19] = system: Mycobacterium tuberculosis; assay: Antimycobacterial activity against drug-sensitive Mycobacterium tuberculosis isolate 3; format: functional; method in brief: as §1
[20] = system: Mycobacterium tuberculosis; assay: Antimycobacterial activity against drug-sensitive Mycobacterium tuberculosis isolate 4; format: functional; method in brief: as §1
[21] = system: Mycobacterium tuberculosis; assay: Antimycobacterial activity against drug-sensitive Mycobacterium tuberculosis isolate 5; format: functional; method in brief: as §1
[22] = system: Mycobacterium tuberculosis; assay: Antimycobacterial activity against drug-sensitive Mycobacterium tuberculosis isolate 6; format: functional; method in brief: as §1
[23] = system: Mycobacterium tuberculosis; assay: Antimycobacterial activity against drug-sensitive Mycobacterium tuberculosis isolate 7; format: functional; method in brief: as §1
[24] = system: Mycobacterium tuberculosis; assay: Antimycobacterial activity against drug-sensitive Mycobacterium tuberculosis isolate 8; format: functional; method in brief: as §1
[25] = system: Mycobacterium tuberculosis; assay: Antimycobacterial activity against drug-sensitive Mycobacterium tuberculosis isolate 9; format: functional; method in brief: as §1
[26] = system: Mycobacterium tuberculosis; assay: Antimycobacterial activity against drug-sensitive Mycobacterium tuberculosis isolate 10; format: functional; method in brief: as §1
[27] = system: Mycobacterium tuberculosis; assay: Antimycobacterial activity against drug-sensitive Mycobacterium tuberculosis isolate 11; format: functional; method in brief: as §1
[28] = system: Mycobacterium tuberculosis; assay: Antimycobacterial activity against drug-sensitive Mycobacterium tuberculosis isolate 12; format: functional; method in brief: as §1
[29] = system: Mycobacterium tuberculosis; assay: Antimycobacterial activity against drug-sensitive Mycobacterium tuberculosis isolate 13; format: functional; method in brief: as §1
[30] = system: Mycobacterium tuberculosis; assay: Antimycobacterial activity against drug-sensitive Mycobacterium tuberculosis isolate 14; format: functional; method in brief: as §1
[31] = system: Mycobacterium tuberculosis; assay: Antimycobacterial activity against drug-sensitive Mycobacterium tuberculosis isolate 15; format: functional; method in brief: as §1
[32] = system: Mycobacterium tuberculosis; assay: Antimycobacterial activity against drug-sensitive Mycobacterium tuberculosis isolate 16; format: functional; method in brief: as §1
[33] = system: Mycobacterium tuberculosis; assay: Antimycobacterial activity against drug-sensitive Mycobacterium tuberculosis isolate 17; format: functional; method in brief: as §1
[34] = system: Mycobacterium tuberculosis; assay: Antimycobacterial activity against drug-sensitive Mycobacterium tuberculosis isolate 18; format: functional; method in brief: as §1
[35] = system: Mycobacterium tuberculosis; assay: Antimycobacterial activity against drug-sensitive Mycobacterium tuberculosis isolate 19; format: functional; method in brief: as §1
[36] = system: Mycobacterium tuberculosis; assay: Antimycobacterial activity against drug-sensitive Mycobacterium tuberculosis isolate 20; format: functional; method in brief: as §1

CCC(=O)N[C@@H]1[C@@H](O)[C@H](O)[C@@H](CO)O[C@H]1SC(=S)N(C)C
MIC [1]: 50 µg/mL (≈ 148 µM)

CO[C@H]1/C=C/O[C@@]2(C)Oc3c(C)c(O)c4c(O)c(c(/C=N/N5CCN(C)CC5)c(O)c4c3C2=O)NC(=O)/C(C)=C\C=C\[C@H](C)[C@H](O)[C@@H](C)[C@@H](O)[C@@H](C)[C@H](OC(C)=O)[C@@H]1C [RIFAMPIN]
MIC [1]: 0.004 µg/mL (≈ 0.00486 µM) | MIC [2]: 0.004 µg/mL (≈ 0.00486 µM) | MIC [3]: 0.25 µg/mL (≈ 0.304 µM) | MIC [4]: < 0.05 µg/mL | MIC [5]: 0.002 µg/mL (≈ 0.00243 µM) | MIC [6]: 0.004 µg/mL (≈ 0.00486 µM) | MIC [7]: 50 µg/mL (≈ 60.8 µM)

NCC[C@H](O)C(=O)N[C@@H]1C[C@H](N)[C@@H](O[C@H]2O[C@H](CN)[C@@H](O)[C@H](O)[C@H]2O)[C@H](O)[C@H]1O[C@H]1O[C@H](CO)[C@@H](O)[C@H](N)[C@H]1O [AMIKACIN]
MIC [8]: 0.5 µg/mL (≈ 0.854 µM) | MIC [9]: 4 µg/mL (≈ 6.83 µM) | MIC [10]: > 128 µg/mL | MIC [11]: > 128 µg/mL | MIC [12]: 32 µg/mL (≈ 54.6 µM) | MIC [13]: 0.5 µg/mL (≈ 0.854 µM) | MIC [14]: 32 µg/mL (≈ 54.6 µM) | MIC [15]: 2 µg/mL (≈ 3.42 µM)

CCN(CC)C(=S)[S-].[Na+] [DITIOCARB SODIUM]
MIC [1]: 3.13 µg/mL | MIC [2]: 3.13 µg/mL | MIC [16]: > 100 µg/mL

N.S=C(S)N1CCCC1 [PYRROLIDINE DITHIOCARBAMIC ACID, AMMONIUM SALT]
MIC [1]: 0.2 µg/mL | MIC [2]: 0.4 µg/mL | MIC [16]: > 100 µg/mL | MIC [3]: 3.13 µg/mL | MIC [4]: 3.13 µg/mL | MIC [5]: 12.5 µg/mL | MIC [6]: 12.5 µg/mL | MIC [7]: 12.5 µg/mL | MIC [8]: 8 µg/mL | MIC [9]: 8 µg/mL | MIC [10]: 8 µg/mL | MIC [11]: 32 µg/mL | MIC [12]: 32 µg/mL | MIC [13]: > 32 µg/mL | MIC [14]: > 32 µg/mL | MIC [15]: > 32 µg/mL | MIC [17]: 0.2 µg/mL | MIC [18]: 0.2 µg/mL | MIC [19]: 0.2 µg/mL | MIC [20]: 0.2 µg/mL | MIC [21]: 0.2 µg/mL | MIC [22]: 0.2 µg/mL | MIC [23]: 0.4 µg/mL | MIC [24]: 0.4 µg/mL | MIC [25]: 0.2 µg/mL | MIC [26]: 0.2 µg/mL | MIC [27]: 0.2 µg/mL | MIC [28]: 0.2 µg/mL | MIC [29]: 0.4 µg/mL | MIC [30]: 0.2 µg/mL | MIC [31]: 0.2 µg/mL | MIC [32]: 0.2 µg/mL | MIC [33]: 0.2 µg/mL | MIC [34]: 0.2 µg/mL | MIC [35]: 0.4 µg/mL | MIC [36]: 0.4 µg/mL

CN(C)C(=S)[S-].[Na+] [SODIUM DIMETHYLCARBAMODITHIOATE]
MIC [1]: 1.56 µg/mL | MIC [2]: 1.56 µg/mL | MIC [16]: > 100 µg/mL | MIC [3]: > 100 µg/mL | MIC [4]: > 100 µg/mL | MIC [5]: > 100 µg/mL | MIC [6]: > 100 µg/mL | MIC [7]: > 100 µg/mL

CN(C)C(=S)S[C@@H]1O[C@H](CO)[C@@H](O)[C@H](O)[C@H]1NC(=O)c1ccccc1
MIC [1]: 100 µg/mL (≈ 259 µM)

NC[C@H]1O[C@H](O[C@H]2[C@H](O)[C@@H](O[C@H]3O[C@H](CO)[C@@H](O)[C@H](N)[C@H]3O)[C@H](N)C[C@@H]2N)[C@H](O)[C@@H](O)[C@@H]1O [KANAMYCIN]
MIC [1]: 1.56 µg/mL (≈ 3.22 µM) | MIC [2]: 0.3 µg/mL (≈ 0.619 µM) | MIC [3]: 3.13 µg/mL (≈ 6.46 µM) | MIC [4]: 3.13 µg/mL (≈ 6.46 µM) | MIC [5]: 12.5 µg/mL (≈ 25.8 µM) | MIC [6]: > 100 µg/mL | MIC [7]: 12.5 µg/mL (≈ 25.8 µM)

CN(C)C(=S)S[C@@H]1O[C@H](CO)[C@@H](O)[C@H](O)[C@H]1NC(=O)C1CC1
MIC [1]: 50 µg/mL (≈ 143 µM)

CC1(C)S[C@@H]2[C@H](NC(=O)[C@H](N)c3ccccc3)C(=O)N2[C@H]1C(=O)O [AMPICILLIN]
MIC [1]: 12.5 µg/mL (≈ 35.8 µM) | MIC [2]: 12.5 µg/mL (≈ 35.8 µM) | MIC [5]: 50 µg/mL (≈ 143 µM) | MIC [6]: > 100 µg/mL | MIC [7]: > 100 µg/mL

S=C([S-])N(c1c[nH]cn1)c1c[nH]cn1.[Na+]
MIC [1]: 6.25 µg/mL | MIC [2]: 12.5 µg/mL | MIC [16]: > 100 µg/mL
